Data taken from ChEMBL document CHEMBL1944532, “Synthesis and evaluation of anticancer activity of some novel 6-aryl-2-(p-sulfamylphenyl)-pyridazin-3(2H)-ones” (Eur J Med Chem, 2012).
The source made the active and inactive calls. The rule behind the calls is not given here.

Experiments:
BT-549 = test: Cytotoxicity against human BT549 cells assessed as cell growth at 10 uM after 48 hrs by SRB assay; type: functional; conditions: BT-549, 48 h, read-out: Activity
Method in brief: (§1)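 NCI primary single-dose screen at 10^-5 M against the ~60 human tumour cell line panel. Cells grown in RPMI-1640 with 5% fetal calf serum and 2 mM L-glutamine and pre-incubated 24 h before compound addition. Compound added from DMSO solution with 48 h exposure. Growth read by sulforhodamine B protein staining.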

HL-60(TB) [1] = test: Cytotoxicity against human HL-60(TB) cells after 48 hrs by SRB assay; type: functional; conditions: HL-60, 48 h
Method in brief: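 NCI 60-cell-line screen, five-dose assay: cells in RPMI1640 (printed "PMI1640") with 5% fetal calf serum and 2 mM L-glutamine, pre-incubated 24 h before compound addition. Compound in DMSO at 10-4, 10-5, 10-6, 10^-7 and 10^-8 M; continuous 48 h exposure. Growth estimated by sulforhodamine B protein assay; log GI50, TGI and LC50 derived from dose-response.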

LOX IMVI = test: Antitumor activity against human LOXIMVI cells implanted in mouse dosed qd for 4 days by formazan dye-based hollow fiber assay; type: functional, organism-based
Method in brief: (§2)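 Cells grown inside polyvinylidene fluoride hollow fibers; each line implanted into both intraperitoneal and subcutaneous compartments in mice. Compound given ip at two doses on a QD x 4 schedule. Fibers then recovered and viable cell mass measured by formazan dye conversion. Scored 2 per dose giving ≥50% reduction in viable cell mass (%T/C 50).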

SF-295 = test: Antitumor activity against human SF295 cells implanted in mouse dosed qd for 4 days by formazan dye-based hollow fiber assay; type: functional, organism-based; method in brief: as §2
OVCAR-8 = test: Cytotoxicity against human OVCAR8 cells assessed as cell growth at 10 uM after 48 hrs by SRB assay; type: functional; conditions: OVCAR-8, 48 h, read-out: Activity
Method in brief: (§3)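 NCI primary single-dose screen at 10^-5 M against the full panel of about 60 human tumor cell lines. Cells were in RPMI-1640 with 5% fetal calf serum and 2 mM L-glutamine and preincubated 24 h. Compound was given in DMSO with 48 h exposure. Growth was estimated by sulforhodamine B protein assay.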

ACHN = test: Cytotoxicity against human ACHN cells assessed as cell growth at 10 uM after 48 hrs by SRB assay; type: functional; conditions: read-out: Activity; method in brief: as §1
HL-60(TB) [2] = test: Cytotoxicity against human HL-60(TB) cells assessed as cell growth at 10 uM after 48 hrs by SRB assay; type: functional; conditions: HL-60, 48 h, read-out: Activity
Method in brief: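 NCI primary one-dose screen at 10^-5 M against about 60 human tumor cell lines. Cells pre-incubated 24 h, then compound in DMSO added for 48 h. Cell growth read by sulforhodamine B protein assay.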

Hs-578T [3] = test: Cytotoxicity against human Hs578T cells after 48 hrs by SRB assay; type: functional
Method in brief: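 NCI ~60-line panel in RPMI-1640 with 5% fetal calf serum and 2 mM L-glutamine, pre-incubated 24 h. Compound in DMSO tested at five 10-fold concentrations (10^-4 to 10^-8 M) with 48 h continuous exposure. Growth measured by sulforhodamine B protein assay. GI50 (50% net growth inhibition), TGI (total inhibition) and LC50 (50% net cell death) derived from dose-response.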

HCT-116 = test: Cytotoxicity against human HCT116 cells assessed as cell growth at 10 uM after 48 hrs by SRB assay; type: functional; conditions: HCT-116, 48 h, read-out: Activity; method in brief: as §1
TK-10 = test: Cytotoxicity against human TK10 cells after 48 hrs by SRB assay; type: functional; conditions: TK-10, 48 h
Method in brief: (§4)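 NCI 60-cell-line five-dose screen. Cells were grown in 1640 medium with 5% fetal calf serum and 2 mM L-glutamine, with inoculum density set by cell line, and pre-incubated 24 h. Compound in DMSO was added at 10^-4 to 10^-8 M (10-fold steps) with 48 h continuous exposure. Growth was read by SRB protein assay, and GI50, TGI and LC50 were derived from dose-response.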

Hs-578T [4] = test: Cytotoxicity against human Hs578T cells assessed as cell growth at 10 uM after 48 hrs by SRB assay; type: functional; conditions: read-out: Activity; method in brief: as §1
SNB-19 = test: Cytotoxicity against human SNB19 cells assessed as cell growth at 10 uM after 48 hrs by SRB assay; type: functional; conditions: SNB-19, 48 h, read-out: Activity
Method in brief: (§5)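 NCI primary one-dose screen at 10^-5 M against the full panel of about 60 human tumour cell lines, run to the NCI Drug Evaluation Branch protocol.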

NCI/ADR-RES = test: Cytotoxicity against human NCI/ADR-RES cells assessed as cell growth at 10 uM after 48 hrs by SRB assay; type: functional; conditions: read-out: Activity; method in brief: as §3
NCI-H226 = test: Cytotoxicity against human NCI-H226 cells assessed as cell growth at 10 uM after 48 hrs by SRB assay; type: functional; conditions: NCI-H226, 48 h, read-out: Activity; method in brief: as §3
SR = test: Cytotoxicity against human SR cells after 48 hrs by SRB assay; type: functional; method in brief: as §4
OVCAR-3 = test: Antitumor activity against human OVCAR3 cells implanted in mouse dosed qd for 4 days by formazan dye-based hollow fiber assay; type: functional, organism-based; method in brief: as §2
RPMI-8226 = test: Cytotoxicity against human RPMI8226 cells after 48 hrs by SRB assay; type: functional; conditions: RPMI-8226, 48 h
Method in brief: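 NCI five-dose screen on the ~60-line human tumor panel. Cells grown in RPMI-1640 with 5% fetal calf serum and 2 mM L-glutamine, seeded at line-dependent density and preincubated 24 h. Compound added from DMSO at 10-fold dilutions from 10^-4 to 10^-8 M, continuous exposure 48 h. Growth read by sulforhodamine B protein stain. GI50, TGI and LC50 derived per line.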

SF-268 = test: Cytotoxicity against human SF268 cells assessed as cell growth at 10 uM after 48 hrs by SRB assay; type: functional; conditions: SF-268, 48 h, read-out: Activity; method in brief: as §3
MCF7 = test: Cytotoxicity against human MCF7 cells assessed as cell growth at 10 uM after 48 hrs by SRB assay; type: functional; conditions: MCF7, 48 h, read-out: Activity; method in brief: as §3
MDA-MB-435 = test: Antitumor activity against human MDA-MB-435 cells implanted in mouse dosed qd for 4 days by formazan dye-based hollow fiber assay; type: functional, organism-based; method in brief: as §2
NCI-H522 = test: Antitumor activity against human NCI-H522 cells implanted in mouse dosed qd for 4 days by formazan dye-based hollow fiber assay; type: functional, organism-based; method in brief: as §2
UO-31 = test: Cytotoxicity against human UO31 cells assessed as cell growth at 10 uM after 48 hrs by SRB assay; type: functional; conditions: UO-31, 48 h, read-out: Activity; method in brief: as §5
MDA-MB-231 = test: Antitumor activity against human MDA-MB-231 cells implanted in mouse dosed qd for 4 days by formazan dye-based hollow fiber assay; type: functional, organism-based; method in brief: as §2

## CCc1ccc(-c2ccc(=O)n(-c3ccc(S(N)(=O)=O)cc3)n2)cc1
BT-549
  growth at 10 µM: 7.69%
HL-60(TB) [1]
  LC50: > 100 µM
HL-60(TB) [1]; read-out: GI50
  GI50: 0.376 µM
HL-60(TB) [1]; read-out: pGI50 (converted)
  GI50: 0.38 µM
HL-60(TB) [1]; read-out: pTGI (converted)
  TGI: 3.02 µM
LOX IMVI
  Activity: inactive
SF-295
  Activity: inactive
OVCAR-8
  growth at 10 µM: 51.2%
ACHN
  growth at 10 µM: 60.3%
HL-60(TB) [2]
  growth at 10 µM: -4.27%
Hs-578T [3]
  LC50 (50% net cell kill): > 100 µM
Hs-578T [3]; read-out: GI50
  GI50: 1.03 µM
Hs-578T [3]; read-out: pGI50 (converted)
  GI50: 1.02 µM
Hs-578T [3]; read-out: pTGI (converted)
  TGI: 17 µM
HCT-116
  growth at 10 µM: 16.8%
TK-10
  LC50: 77.6 µM
TK-10; read-out: GI50
  GI50: 10.8 µM
TK-10; read-out: pGI50 (converted)
  GI50: 11 µM
TK-10; read-out: pTGI (converted)
  TGI: 28.8 µM
Hs-578T [4]
  growth at 10 µM: 28.6%
SNB-19
  growth at 10 µM: 57.6%
NCI/ADR-RES
  growth at 10 µM: 1%
NCI-H226
  growth at 10 µM: 94.1%
SR
  LC50: > 100 µM
SR; read-out: GI50
  GI50: 0.0887 µM
SR; read-out: pGI50 (converted)
  GI50: 0.0891 µM
SR; read-out: pTGI (converted)
  TGI: 0.49 µM
OVCAR-3
  Activity: inactive
RPMI-8226
  LC50: > 100 µM
RPMI-8226; read-out: GI50
  GI50: 0.479 µM
RPMI-8226; read-out: pGI50 (converted)
  GI50: 0.479 µM
RPMI-8226; read-out: pTGI (converted)
  TGI: 8.51 µM
SF-268
  growth at 10 µM: 42%
MCF7
  growth at 10 µM: 30.1%
MDA-MB-435
  Activity: inactive
NCI-H522
  Activity: inactive
UO-31
  growth at 10 µM: 38.4%
MDA-MB-231
  Activity: inactive
